pKi: −log10 of the molar value.

For experiment [1], the target named is T1, Cholinesterase (Homo sapiens, UniProt P06276). In words: Inhibition of human BChE D70G/T243M/G390V mutant atypical-fluoride resistant heterozygous variant using propionylthiocholine as substrate assessed as inhibition rate constant incubated up to 30 mins prior to substrate addition by Ellman's method. An outline of the steps:
(§1)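 BChE from heparinized human donor plasma (centrifuged supernatant, phenotyped), unpurified, diluted 150 - 300 times in phosphate buffer. Enzyme incubated ≤30 min with carbamate in 0.1 M phosphate buffer pH 7.4, 25 °C. Reaction stopped with PTCh (4.0 mM final) and residual activity read by Ellman (DTNB 0.3 mM final, 412 nm). At least three carbamate concentrations, at least two experiments. First-order constants from ln(v0/vi) vs time; ki = kmax/Ki.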
Background: In Ellman's method for cholinesterases, released thiocholine reacts with DTNB.
Target sequence in this assay (P06276 29-602 limits assumed): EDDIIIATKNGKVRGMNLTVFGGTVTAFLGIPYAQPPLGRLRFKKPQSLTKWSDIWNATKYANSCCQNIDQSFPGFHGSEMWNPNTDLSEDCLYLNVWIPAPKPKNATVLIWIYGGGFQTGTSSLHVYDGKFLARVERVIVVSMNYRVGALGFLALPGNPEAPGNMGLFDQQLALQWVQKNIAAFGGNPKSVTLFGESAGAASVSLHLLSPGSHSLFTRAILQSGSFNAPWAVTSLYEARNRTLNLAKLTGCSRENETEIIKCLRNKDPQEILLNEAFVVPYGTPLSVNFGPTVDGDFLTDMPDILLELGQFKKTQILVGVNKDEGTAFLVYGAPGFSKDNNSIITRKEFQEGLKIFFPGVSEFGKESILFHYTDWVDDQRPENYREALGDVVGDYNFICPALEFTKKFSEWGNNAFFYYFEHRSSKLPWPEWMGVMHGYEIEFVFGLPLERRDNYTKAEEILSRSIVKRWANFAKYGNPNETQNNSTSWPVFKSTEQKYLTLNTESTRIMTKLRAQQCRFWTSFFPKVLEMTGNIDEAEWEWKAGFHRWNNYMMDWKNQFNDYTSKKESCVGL

The target of experiment [2] is T2, Acetylcholinesterase (Homo sapiens, UniProt P22303). In words: Inhibition of human AChE using acetylthiocholine as substrate assessed as inhibition rate constant by Ellman's method.
Experiment [3] concerns the target Cholinesterase (Homo sapiens, UniProt P06276, D98G). In words: Inhibition of human BChE D70G mutant atypical homozygous variant using propionylthiocholine as substrate assessed as inhibition rate constant incubated up to 30 mins prior to substrate addition by Ellman's method. Put shortly: as §1
The target of experiment [4] is T2, Acetylcholinesterase. Nature of the experiment: Inhibition of human AChE using acetylthiocholine as substrate by Ellman's method.
Experiment [5] concerns the target T1, Cholinesterase. In words: Inhibition of human BChE usual homozygous variant using propionylthiocholine as substrate assessed as inhibition rate constant incubated up to 30 mins prior to substrate addition by Ellman's method. An outline of the steps: as §1
Target sequence in this assay (P06276 29-602 limits assumed, stated change not applied): as the sequence (P06276 29-602 limits assumed) above
In experiment [6] the target is T1, Cholinesterase. In words: Inhibition of human BChE D70G mutant usual-atypical heterozygous variant using propionylthiocholine as substrate assessed as inhibition rate constant incubated up to 30 mins prior to substrate addition by Ellman's method. Put shortly: as §1
Target sequence in this assay (P06276 29-602 limits assumed): as above
For experiment [7], the target named is Cholinesterase (Homo sapiens, UniProt P06276, T271M/G418V). In words: Inhibition of human BChE T243M/G390V mutant fluoride-resistant homozygous variant using propionylthiocholine as substrate assessed as inhibition rate constant incubated up to 30 mins prior to substrate addition by Ellman's method. Put shortly:
as §1

Experiment [8] concerns the target T1, Cholinesterase. In words: Inhibition of human BChE T243M/G390V mutant fluoride-resistant homozygous variant using propionylthiocholine as substrate by Ellman's method. As to conditions: TDE = time-dependent effect. An outline of the steps:
(§2)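 Reversible inhibition of plasma BChE (phenotyped donor plasma, diluted 150 - 300 times) measured at several PTCh concentrations, with and without inhibitor (0.5 mM - 10 mM). Ellman read-out at 412 nm, DTNB 0.3 mM final, 0.1 M phosphate pH 7.4, 25 °C. Ki,app per substrate concentration from the Hunter-Downs equation by linear regression. Y-intercept gives K(I) and x-intercept gives K(S).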
Target sequence in this assay (P06276 whole entry): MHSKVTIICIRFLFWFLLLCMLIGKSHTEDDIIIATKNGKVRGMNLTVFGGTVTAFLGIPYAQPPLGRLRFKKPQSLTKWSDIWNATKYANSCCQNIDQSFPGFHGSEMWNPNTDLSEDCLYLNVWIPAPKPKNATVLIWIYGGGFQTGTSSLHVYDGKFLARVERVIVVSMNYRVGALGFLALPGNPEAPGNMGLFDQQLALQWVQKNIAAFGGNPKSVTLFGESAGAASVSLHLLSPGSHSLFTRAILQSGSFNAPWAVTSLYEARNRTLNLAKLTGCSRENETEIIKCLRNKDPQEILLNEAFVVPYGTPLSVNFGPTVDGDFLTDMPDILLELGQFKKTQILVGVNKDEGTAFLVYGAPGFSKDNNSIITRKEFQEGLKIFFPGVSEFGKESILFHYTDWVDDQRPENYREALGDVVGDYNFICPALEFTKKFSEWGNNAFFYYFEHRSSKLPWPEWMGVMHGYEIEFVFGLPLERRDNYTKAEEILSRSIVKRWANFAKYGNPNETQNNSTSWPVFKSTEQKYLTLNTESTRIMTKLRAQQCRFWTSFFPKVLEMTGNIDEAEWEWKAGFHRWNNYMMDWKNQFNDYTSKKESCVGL

Experiment [9] has as its target T1, Cholinesterase. Nature of the experiment: Inhibition of human BChE D70G/T243M/G390V mutant atypical-fluoride resistant heterozygous variant using propionylthiocholine as substrate by Ellman's method. As to conditions: TDE = time-dependent effect. Put shortly:
as §2
Target sequence in this assay (P06276 whole entry): as above

Experiment [10] addresses T1, Cholinesterase. Nature of the experiment: Inhibition of human BChE usual homozygous variant using propionylthiocholine as substrate by Ellman's method. The following applies: TDE = time-dependent effect. Put shortly:
as §2
Target sequence in this assay (P06276 whole entry): as above

In experiment [11] the target is T1, Cholinesterase. In words: Inhibition of human BChE D70G mutant atypical homozygous variant using propionylthiocholine as substrate by Ellman's method. The following applies: TDE = time-dependent effect. Put shortly:
as §2
Target sequence in this assay (P06276 whole entry): as above

In experiment [12] the target is T1, Cholinesterase. In words: Inhibition of human BChE D70G mutant usual-atypical heterozygous variant using propionylthiocholine as substrate by Ellman's method. The following applies: TDE = time-dependent effect. An outline of the steps:
as §2
Target sequence in this assay (P06276 whole entry): as above

Experiment [13] is filed under the species Homo sapiens. Nature of the experiment: Selectivity ratio of apparent dissociation constant for enzyme-inhibitor complex for human AChE to apparent dissociation constant for enzyme-inhibitor complex for human BChE D70G mutant atypical homozygous variant. Put shortly:
(§3)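 Human plasma BChE (phenotyped variants) and hemolysed erythrocyte AChE were used unpurified, with plasma diluted 150-300x and erythrocytes 600x. Activity was read by the Ellman method at 412 nm (DTNB 0.3 mM final) in 0.1 M phosphate, pH 7.4, 25 °C. Substrate was PTCh for BChE and ATCh for AChE, each at several concentrations, with inhibitor at 0.5-10 mM. Ki is the y-intercept of a Hunter-Downs linear regression.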

For experiment [14], the species on record is Homo sapiens. In words: Selectivity ratio of apparent dissociation constant for enzyme-inhibitor complex for human AChE to apparent dissociation constant for enzyme-inhibitor complex for human BChE T243M/G390V mutant fluoride-resistant homozygous variant. Put shortly:
as §3

Experiment [15] deals with T1, Cholinesterase. In words: Binding affinity to human BChE D70G mutant atypical homozygous variant relative to terbutaline.
Target sequence in this assay (P06276 whole entry): as above

Sequence of Cholinesterase (Homo sapiens, UniProt P06276, T271M/G418V) (P06276 29-602 T271M/G418V limits assumed): as the sequence (P06276 29-602 limits assumed) above, with T243M, G390V counted along it
Sequence of Cholinesterase (Homo sapiens, UniProt P06276, D98G) (P06276 29-602 D98G limits assumed): as the sequence (P06276 29-602 limits assumed) above, with D70G counted along it
T2 sequence (P22303 whole entry): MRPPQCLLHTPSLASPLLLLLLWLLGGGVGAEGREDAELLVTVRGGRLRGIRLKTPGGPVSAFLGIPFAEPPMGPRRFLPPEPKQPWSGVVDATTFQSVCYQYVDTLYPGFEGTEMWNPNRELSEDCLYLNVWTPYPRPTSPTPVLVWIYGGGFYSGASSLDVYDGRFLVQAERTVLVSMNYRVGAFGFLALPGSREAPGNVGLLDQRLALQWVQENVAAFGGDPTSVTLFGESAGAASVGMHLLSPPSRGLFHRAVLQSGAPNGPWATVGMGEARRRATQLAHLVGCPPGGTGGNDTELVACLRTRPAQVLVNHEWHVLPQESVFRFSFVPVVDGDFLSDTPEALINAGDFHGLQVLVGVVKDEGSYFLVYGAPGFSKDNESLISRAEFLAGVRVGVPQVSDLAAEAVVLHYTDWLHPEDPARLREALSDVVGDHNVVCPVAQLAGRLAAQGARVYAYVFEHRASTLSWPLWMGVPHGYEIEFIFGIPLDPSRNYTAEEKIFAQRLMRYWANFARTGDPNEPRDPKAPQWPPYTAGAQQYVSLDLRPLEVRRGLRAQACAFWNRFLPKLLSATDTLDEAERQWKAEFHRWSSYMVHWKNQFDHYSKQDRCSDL

What is called pKi is the Ki on a negative log10 scale, so that one unit is a factor of ten. A higher pKi goes with a low Ki. For `CC(C)NC[C@H](O)c1cc(OC(=O)N(C)C)cc(OC(=O)N(C)C)c1.Cl`, on Cholinesterase [1], the “Carbamylation rate constant (ki)” value was 550 ×10³ /M/min. The Inhibition rate constant at Acetylcholinesterase [2] is reported as 4.7 ×10³ /M/min. In addition, the “bimolecular inhibition rate constant (ki)” value at Cholinesterase [3] was 76 ×10³ /M/min; on Cholinesterase [5] it was 3200 ×10³ /M/min; on Cholinesterase [6], 2200 ×10³ /M/min; on Cholinesterase [7] it was 1100 ×10³ /M/min. The compound also gave a pKi at Acetylcholinesterase [4] of 3.41.

For the compound `CC(C)NC[C@H](O)c1ccc(OC(=O)N(C)C)c(OC(=O)N(C)C)c1.Cl`, at Cholinesterase [1], the “Carbamylation rate constant (ki)” value came out at 100 ×10³ /M/min. The Inhibition rate constant on Acetylcholinesterase [2] is listed as 2.7 ×10³ /M/min. The “bimolecular inhibition rate constant (ki)” value on Cholinesterase [3] came to 31 ×10³ /M/min; at Cholinesterase [5], 340 ×10³ /M/min; on Cholinesterase [6], 210 ×10³ /M/min; on Cholinesterase [7], 150 ×10³ /M/min. Moreover, the pKi at Acetylcholinesterase [4] was 2.92.

For `CC(C)NCC(O)c1cc(OC(=O)N(C)C)cc(OC(=O)N(C)C)c1.Cl` (racemic), the “Carbamylation rate constant (ki)” value on Cholinesterase [1] was 440 ×10³ /M/min. Also, the Inhibition rate constant on Acetylcholinesterase [2] came to 2.3 ×10³ /M/min. For the same compound, the inhibition entry at Cholinesterase [8], at Cholinesterase [9], at Cholinesterase [10], on Cholinesterase [11] and on Cholinesterase [12] was “tde” in each case. For the same compound, the “bimolecular inhibition rate constant (ki)” value is listed as 40 ×10³ /M/min at Cholinesterase [3], 2200 ×10³ /M/min at Cholinesterase [5], 1400 ×10³ /M/min on Cholinesterase [6] and 600 ×10³ /M/min at Cholinesterase [7]. On Acetylcholinesterase [4], the pKi is 3.15.

As for `CC(C)NCC(O)c1ccc(OC(=O)N(C)C)c(OC(=O)N(C)C)c1.Cl` (racemic), on Cholinesterase [1], the “Carbamylation rate constant (ki)” value was 87 ×10³ /M/min. Further, on Acetylcholinesterase [2], the Inhibition rate constant is on record as 2.5 ×10³ /M/min. The inhibition entry on Cholinesterase [8], at Cholinesterase [9], at Cholinesterase [10], at Cholinesterase [11] and at Cholinesterase [12] was “tde” each time. Moreover, the “bimolecular inhibition rate constant (ki)” value at Cholinesterase [3] is recorded as 21 ×10³ /M/min; on Cholinesterase [5], 200 ×10³ /M/min; at Cholinesterase [6], 160 ×10³ /M/min; at Cholinesterase [7], 140 ×10³ /M/min. This compound had a pKi at Acetylcholinesterase [4] of 2.85.

As to `CC(C)NCC(O)c1cc(O)cc(O)c1` (racemic), the Selectivity ratio in the experiment filed under Homo sapiens [13] and in the experiment filed under Homo sapiens [14] was 4 each time.

On to `CC(C)NCC(O)c1ccc(O)c(O)c1` (racemic), for which the Selectivity ratio in the experiment filed under Homo sapiens [13] and in the experiment listed under Homo sapiens [14] was 4 in each case. Moreover, on Cholinesterase [15], the Ratio is 2.

(Values after ChEMBL document CHEMBL2163243, “Metaproterenol, isoproterenol, and their bisdimethylcarbamate derivatives as human cholinesterase inhibitors” (J Med Chem, 2012).)
